In the assay the test system is T1, O5AN1.
T1 sequence (whole entry): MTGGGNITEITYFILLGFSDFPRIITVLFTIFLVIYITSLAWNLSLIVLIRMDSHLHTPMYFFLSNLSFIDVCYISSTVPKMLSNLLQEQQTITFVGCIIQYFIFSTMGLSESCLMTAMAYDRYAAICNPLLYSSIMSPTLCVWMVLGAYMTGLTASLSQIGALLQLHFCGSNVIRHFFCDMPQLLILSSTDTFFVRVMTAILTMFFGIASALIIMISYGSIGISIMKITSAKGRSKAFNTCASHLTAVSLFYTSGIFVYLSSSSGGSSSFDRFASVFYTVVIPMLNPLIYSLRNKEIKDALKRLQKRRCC
As to conditions: stereoisomer not certain. In a few lines: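 Each receptor–molecule pair is labelled responsive or non-responsive (inactive) according to whether the original authors judged the measured signal statistically different from baseline. The data were taken from the main text and supplementary material of published papers and checked for typos and inconsistencies. Assay methods differed by source, with transient luciferase assays in mammalian cell lines being common.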

1 compound from the M2OR odorant receptor database can be followed below.
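Also: active if original authors judged signal statistically different from baseline.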

`CCC(=O)OCC(C)(C)OC(C)C1CCCC(C)(C)C1` (stereo unspecified): the “odorant receptor agonist call” value is “inactive”.
